Experimental data reported in ChEMBL document CHEMBL1165850, “Synthesis, biological evaluation and molecular docking of novel series of spiro [(2H,3H) quinazoline-2,1'- cyclohexan]-4(1H)-one derivatives as anti-inflammatory and analgesic agents” (Eur J Med Chem, 2010).

Legend:
Rattus norvegicus [1] = assay: Antiinflammatory activity in rat assessed as reduction in carrageenan-induced paw edema at 9 mg/kg, ip administered 1 hr before carrageenan challenge measured after 3 hrs; type: functional; design: unit not given here; settings: route intraperitoneal
In short: (§1)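 Adult rats of either sex (150–200 g), randomly grouped. Compounds were dissolved in DMSO and given i.p. at 9 mg/kg; indomethacin was given at 10 mg/kg; controls received DMSO i.p. Dosing was 1 h before 100 ul of 1% carrageenan in saline injected subplantar into the right hind paw. Paw volume was measured by planimeter before and at 1, 2, 3 and 4 h. Values are mean ± S.E., analysed by one-way ANOVA with LSD.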

Mus musculus [2] = assay: Analgesic activity in mouse assessed as reaction time administered 1 hr before test measured after 2 hrs by hot plate test; type: functional
In short: (§2)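 Hot-plate test in adult mice (20–25 g), plate at 52 °C (±0.1 °C). Vehicle, compounds or tramadol (20 mg/Kg b wt) were given 60 min before testing. Latency to lick a hind paw or jump was recorded before dosing and at 1 and 2 h after. Values are mean ± S.E. of six animals per group, with Dunnett's test against control.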

Rattus norvegicus [3] = assay: Gastrointestinal toxicity in Wistar rat assessed as ulcerogenic effect at 9 mg/kg, po after 7 hrs; type: organism-based; design: dose 9 mg/kg, route oral; settings: in vivo
In short: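 Male Wistar rats, 150–175 g, groups of 5, fasted 48 h, then given 9 mg/kg orally as an aqueous suspension (10 mL/kg). Killed 7 h later. Stomachs were opened along the greater curvature and inspected for irritation, scored as number of ulcers, ulcer severity and number of rats with ulcers per 5. Ethanol control, indomethacin reference. Reported as mean ± S.E.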

Mus musculus [4] = assay: Analgesic activity in mouse assessed as reaction time administered 1 hr before test measured after 1 hr by hot plate test; type: functional; in short: as §2
Rattus norvegicus [5] = assay: Antiinflammatory activity in rat assessed as reduction in carrageenan-induced paw edema at 9 mg/kg, ip administered 1 hr before carrageenan challenge measured after 1 hr; type: functional; design: unit not given here; settings: route intraperitoneal; in short: as §1
Rattus norvegicus [6] = assay: Antiinflammatory activity in rat assessed as reduction in carrageenan-induced paw edema at 9 mg/kg, ip administered 1 hr before carrageenan challenge measured after 2 hrs; type: functional; design: unit not given here; settings: route intraperitoneal; in short: as §1
Mus musculus [7] = assay: Analgesic activity in mouse assessed as reaction time at 20 mg/kg administered 1 hr before test measured after 2 hrs by hot plate test; type: functional; in short: as §2
Mus musculus [8] = assay: Analgesic activity in mouse assessed as reaction time at 20 mg/kg administered 1 hr before test measured after 1 hr by hot plate test; type: functional; in short: as §2

SMILES: CN(C)c1ccc(C2CC(c3ccc(N4C(=O)c5ccccc5NC45CCCCC5)cc3)=NN2c2ccccc2)cc1 (centres undefined)
- Activity (Rattus norvegicus [1]): 66.4
- Time (Mus musculus [2]): 20.5 s
- UI (Rattus norvegicus [3]): 10.4
- Time (Mus musculus [4]): 15 s
- Activity (Rattus norvegicus [5]): 57.9
- Activity (Rattus norvegicus [6]): 65.4

SMILES: O=C1c2ccccc2NC2(CCCCC2)N1c1ccc(C2=NN(c3ccccc3)C(c3ccco3)C2)cc1 (centres undefined)
- Activity (Rattus norvegicus [1]): 82.5
- Time (Mus musculus [2]): 10.9 s
- Time (Mus musculus [4]): 9.2 s
- Activity (Rattus norvegicus [5]): 52.2
- Activity (Rattus norvegicus [6]): 79.1

SMILES: CCOC(=O)c1ccc(N2C(=O)c3ccccc3NC23CCCCC3)cc1
- Activity (Rattus norvegicus [1]): 67.8
- Time (Mus musculus [2]): 14.6 s
- Time (Mus musculus [4]): 12 s
- Activity (Rattus norvegicus [5]): 44.2
- Activity (Rattus norvegicus [6]): 59.6

SMILES: COc1ccc(/C=N/NC(=O)c2ccc(N3C(=O)c4ccccc4NC34CCCCC4)cc2)cc1
- Activity (Rattus norvegicus [1]): 88.7
- Time (Mus musculus [2]): 16.9 s
- Time (Mus musculus [4]): 13.3 s
- Activity (Rattus norvegicus [5]): 72.4
- Activity (Rattus norvegicus [6]): 88

SMILES: O=C(NN1C(=O)CN(C2CCCCC2)C1=S)c1ccc(N2C(=O)c3ccccc3NC23CCCCC3)cc1
- Activity (Rattus norvegicus [1]): 77.2
- Time (Mus musculus [2]): 13 s
- Time (Mus musculus [4]): 8.9 s
- Activity (Rattus norvegicus [5]): 54.9
- Activity (Rattus norvegicus [6]): 66.7

SMILES: NNC(=O)c1ccc(N2C(=O)c3ccccc3NC23CCCCC3)cc1
- Activity (Rattus norvegicus [1]): 82.1
- Time (Mus musculus [2]): 17 s
- Time (Mus musculus [4]): 9.4 s
- Activity (Rattus norvegicus [5]): 57.5
- Activity (Rattus norvegicus [6]): 85.7

SMILES: NS(=O)(=O)c1ccc(N2C(=O)c3ccccc3NC23CCCCC3)cc1
- Activity (Rattus norvegicus [1]): 87.7
- Time (Mus musculus [2]): 17.5 s
- Time (Mus musculus [4]): 9.5 s
- Activity (Rattus norvegicus [5]): 57.7
- Activity (Rattus norvegicus [6]): 78.9

SMILES: O=C1c2ccccc2NC2(CCCCC2)N1c1ccc(S(=O)(=O)Nc2ncccn2)cc1
- Activity (Rattus norvegicus [1]): 80.1
- Time (Mus musculus [2]): 21.6 s
- UI (Rattus norvegicus [3]): 0.6
- Time (Mus musculus [4]): 19.8 s
- Activity (Rattus norvegicus [5]): 60.4
- Activity (Rattus norvegicus [6]): 74.1

SMILES: CCC(=S)NS(=O)(=O)c1ccc(N2C(=O)c3ccccc3NC23CCCCC3)cc1
- Activity (Rattus norvegicus [1]): 88.6
- Time (Mus musculus [2]): 19.1 s
- Time (Mus musculus [4]): 11 s
- Activity (Rattus norvegicus [5]): 67.5
- Activity (Rattus norvegicus [6]): 83.4

SMILES: N#Cc1c(-c2ccc(F)cc2)cc(-c2ccc(N3C(=O)c4ccccc4NC34CCCCC4)cc2)[nH]c1=O
- Activity (Rattus norvegicus [1]): 88
- Time (Mus musculus [2]): 13.5 s
- Time (Mus musculus [4]): 11.8 s
- Activity (Rattus norvegicus [5]): 85.4
- Activity (Rattus norvegicus [6]): 74.6

SMILES: N#Cc1c(-c2ccccc2O)cc(-c2ccc(N3C(=O)c4ccccc4NC34CCCCC4)cc2)[nH]c1=O
- Activity (Rattus norvegicus [1]): 76.4
- Time (Mus musculus [2]): 19.4 s
- UI (Rattus norvegicus [3]): 0
- Time (Mus musculus [4]): 24.9 s
- Activity (Rattus norvegicus [5]): 49.4
- Activity (Rattus norvegicus [6]): 71.8

SMILES: O=C(NN1C(=O)CSC1c1cccs1)c1ccc(N2C(=O)c3ccccc3NC23CCCCC3)cc1 (centres undefined)
- Activity (Rattus norvegicus [1]): 55.9
- Time (Mus musculus [2]): 18.4 s
- UI (Rattus norvegicus [3]): 0.4
- Time (Mus musculus [4]): 21 s
- Activity (Rattus norvegicus [5]): 56.2
- Activity (Rattus norvegicus [6]): 65.1

SMILES: O=C(NNC(=S)NC1CCCCC1)c1ccc(N2C(=O)c3ccccc3NC23CCCCC3)cc1
- Activity (Rattus norvegicus [1]): 83.9
- Time (Mus musculus [2]): 17.2 s
- Time (Mus musculus [4]): 9.3 s
- Activity (Rattus norvegicus [5]): 65.1
- Activity (Rattus norvegicus [6]): 82.1

SMILES: N#Cc1c(-c2ccccc2O)cc(-c2ccc(N3C(=O)c4ccccc4NC34CCCCC4)cc2)[nH]c1=N
- Activity (Rattus norvegicus [1]): 68.6
- Time (Mus musculus [2]): 18.4 s
- UI (Rattus norvegicus [3]): 2
- Time (Mus musculus [4]): 14.6 s
- Activity (Rattus norvegicus [5]): 61
- Activity (Rattus norvegicus [6]): 66.6

SMILES: O=C(/C=C/c1ccco1)c1ccc(N2C(=O)c3ccccc3NC23CCCCC3)cc1
- Activity (Rattus norvegicus [1]): 94.8
- Time (Mus musculus [2]): 17.1 s
- Time (Mus musculus [4]): 9.6 s
- Activity (Rattus norvegicus [5]): 60.4
- Activity (Rattus norvegicus [6]): 93.8

SMILES: O=C(NN1C(=O)CC(=O)N(C2CCCCC2)C1=S)c1ccc(N2C(=O)c3ccccc3NC23CCCCC3)cc1
- Activity (Rattus norvegicus [1]): 85.1
- Time (Mus musculus [2]): 17.1 s
- Time (Mus musculus [4]): 9.4 s
- Activity (Rattus norvegicus [5]): 61.7
- Activity (Rattus norvegicus [6]): 79.3

SMILES: CC(=O)N1N=C(c2ccc(N3C(=O)c4ccccc4NC34CCCCC4)cc2)CC1c1ccco1 (centres undefined)
- Activity (Rattus norvegicus [1]): 83.5
- Time (Mus musculus [2]): 17 s
- Time (Mus musculus [4]): 9.5 s
- Activity (Rattus norvegicus [5]): 49.9
- Activity (Rattus norvegicus [6]): 88.7

SMILES: N#Cc1c(-c2ccc(F)cc2)cc(-c2ccc(N3C(=O)c4ccccc4NC34CCCCC4)cc2)[nH]c1=N
- Activity (Rattus norvegicus [1]): 81.3
- Time (Mus musculus [2]): 17.8 s
- UI (Rattus norvegicus [3]): 3.2
- Time (Mus musculus [4]): 24.1 s
- Activity (Rattus norvegicus [5]): 66.4
- Activity (Rattus norvegicus [6]): 78.2

SMILES: CC(=O)c1ccc(N2C(=O)c3ccccc3NC23CCCCC3)cc1
- Activity (Rattus norvegicus [1]): 81.5
- Time (Mus musculus [2]): 17 s
- Time (Mus musculus [4]): 9.1 s
- Activity (Rattus norvegicus [5]): 54.6
- Activity (Rattus norvegicus [6]): 80.9

SMILES: COc1ccc2c(c1)c(CC(=O)O)c(C)n2C(=O)c1ccc(Cl)cc1 [INDOMETHACIN]
- UI (Rattus norvegicus [3]): 9.8

SMILES: COc1cccc(C2(O)CCCCC2CN(C)C)c1 (centres undefined) [TRAMADOL]
- Time (Mus musculus [7]): 18.2 s
- Time (Mus musculus [8]): 17.6 s
